According to ChEMBL document CHEMBL4340580, “Antibacterial and Inhibitory Activities against Nitric Oxide Production of Coumaronochromones and Prenylated Isoflavones from Millettia extensa” (J Nat Prod, 2019):
pIC50: −log10 of the molar value. Values after ≈ are worked out from the molar mass of the structure shown. Active and inactive are the calls of the source. The rule behind the calls is not given here.

Assays:
[1] = Toxicity in mouse RAW264.7 cells assessed as cell viability at 10 uM by MTT assay; format: cell-based; details: read-out: Activity
[2] = tested on: Streptococcus mutans; test: Antibacterial activity against Streptococcus mutans by CLSI protocol based method; format: functional
Method in brief: (§1)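 Strains came from the Microbiological Resources Center, Bangkok, Thailand. Antibacterial testing followed Clinical and Laboratory Standards Institute recommendations.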

[3] = tested on: Micrococcus luteus; test: Antibacterial activity against Micrococcus luteus by CLSI protocol based method; format: functional; method in brief: as §1
[4] = tested on: Micrococcus luteus; test: Antibacterial activity against Micrococcus luteus at >128 ug/ml by CLSI protocol based method; format: functional, organism-based; method in brief: as §1
[5] = tested on: Shigella flexneri; test: Antibacterial activity against Shigella flexneri at >128 ug/ml by CLSI protocol based method; format: functional, organism-based; method in brief: as §1
[6] = tested on: Staphylococcus aureus; test: Antibacterial activity against Staphylococcus aureus by CLSI protocol based method; format: functional; method in brief: as §1
[7] = tested on: Escherichia coli; test: Antibacterial activity against Escherichia coli at >128 ug/ml by CLSI protocol based method; format: functional, organism-based; method in brief: as §1
[8] = tested on: Pseudomonas aeruginosa; test: Antibacterial activity against Pseudomonas aeruginosa by CLSI protocol based method; format: functional; method in brief: as §1
[9] = tested on: RAW264.7; test: Inhibition of LPS-induced nitric oxide production in mouse RAW264.7 cells incubated for 24 hrs by Griess reagent based assay; format: functional, cell-based; details: for IC50: raw264.7
Method in brief: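 RAW 264.7 cells were seeded at 5.0 × 10^5 cells/mL and held 24 h at 37 °C, 5% CO2. Medium was discarded and cells were stimulated with 1 μg/mL LPS with or without compound for 24 h at 37 °C. Supernatant was mixed 1:1 with Griess reagent for 10 min at room temperature. Absorbance was read at 570 nm against a sodium nitrite calibration curve, giving IC50.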

[10] = tested on: Shigella flexneri; test: Antibacterial activity against Shigella flexneri by CLSI protocol based method; format: functional; method in brief: as §1
[11] = tested on: Streptococcus mutans; test: Antibacterial activity against Streptococcus mutans at >128 ug/ml by CLSI protocol based method; format: functional, organism-based; method in brief: as §1
[12] = tested on: Staphylococcus epidermidis; test: Antibacterial activity against Staphylococcus epidermidis by CLSI protocol based method; format: functional; method in brief: as §1
[13] = tested on: Bacillus cereus; test: Antibacterial activity against Bacillus cereus at >128 ug/ml by CLSI protocol based method; format: functional, organism-based; method in brief: as §1
[14] = tested on: Pseudomonas aeruginosa; test: Antibacterial activity against Pseudomonas aeruginosa at >128 ug/ml by CLSI protocol based method; format: functional, organism-based; method in brief: as §1
[15] = tested on: Bacillus cereus; test: Antibacterial activity against Bacillus cereus by CLSI protocol based method; format: functional; method in brief: as §1
[16] = tested on: Escherichia coli; test: Antibacterial activity against Escherichia coli by CLSI protocol based method; format: functional; method in brief: as §1

MIC [2]	MIC [3]	MIC [6]	MIC [8]	IC50 [9]	MIC [10]	MIC [12]	MIC [15]	MIC [16]	pIC50 ([9]; Mus musculus, RAW264.7, 24 h, read-out: IC50)	SMILES	viability at 10 µM [1]	Activity [4]	Activity [5]	Activity [7]	Activity [11]	Activity [13]	Activity [14]
inactive	inactive	128 µg/mL (≈ 363 µM)	inactive	Not Active	inactive	128 µg/mL (≈ 363 µM)	inactive	inactive	–	COc1cc(O)c2c(=O)c(-c3ccc(OCC=C(C)C)cc3)coc2c1	65.3%	inactive	inactive	inactive	inactive	inactive	inactive
128 µg/mL (≈ 293 µM)	64 µg/mL (≈ 147 µM)	32 µg/mL (≈ 73.3 µM)	inactive	Not Active	inactive	128 µg/mL (≈ 293 µM)	32 µg/mL (≈ 73.3 µM)	inactive	–	CC(C)=CCOc1ccc2c(c1)O[C@@H]1Oc3cc4c(c(O)c3C(=O)[C@]21O)C=CC(C)(C)O4	65.3%	–	inactive	inactive	–	–	inactive
16 µg/mL (≈ 37.9 µM)	16 µg/mL (≈ 37.9 µM)	32 µg/mL (≈ 75.7 µM)	128 µg/mL (≈ 303 µM)	–	128 µg/mL (≈ 303 µM)	128 µg/mL (≈ 303 µM)	16 µg/mL (≈ 37.9 µM)	128 µg/mL (≈ 303 µM)	4.84	CC(C)=CCc1c(O)c(CC=C(C)C)c2occ(-c3ccc(O)c(O)c3)c(=O)c2c1O	90.2%	–	–	–	–	–	–
inactive	inactive	128 µg/mL (≈ 295 µM)	inactive	–	inactive	128 µg/mL (≈ 295 µM)	inactive	inactive	–	COc1c2c(cc3occ(-c4ccc(OCC=C(C)C)cc4O)c(=O)c13)OC(C)(C)C=C2	–	inactive	inactive	inactive	inactive	inactive	inactive
128 µg/mL (≈ 284 µM)	64 µg/mL (≈ 142 µM)	32 µg/mL (≈ 71 µM)	inactive	Not Active	inactive	128 µg/mL (≈ 284 µM)	32 µg/mL (≈ 71 µM)	inactive	–	COc1c2c(cc3c1C(=O)[C@]1(O)c4ccc(OCC=C(C)C)cc4O[C@@H]1O3)OC(C)(C)C=C2	64.4%	–	inactive	inactive	–	–	inactive
inactive	inactive	128 µg/mL (≈ 295 µM)	inactive	Not Active	128 µg/mL (≈ 295 µM)	128 µg/mL (≈ 295 µM)	inactive	inactive	–	COc1c2c(cc3occ(-c4ccc(OCC=C(C)C)c(O)c4)c(=O)c13)OC(C)(C)C=C2	64.5%	inactive	–	inactive	inactive	inactive	inactive
–	–	–	–	Not Active	–	–	–	–	–	COc1c2c(cc3occ(-c4ccc(OCC=C(C)C)cc4)c(=O)c13)OC(C)(C)C=C2	68.7%	–	–	–	–	–	inactive
16 µg/mL (≈ 32.6 µM)	2 µg/mL (≈ 4.08 µM)	4 µg/mL (≈ 8.15 µM)	128 µg/mL (≈ 261 µM)	–	128 µg/mL (≈ 261 µM)	4 µg/mL (≈ 8.15 µM)	32 µg/mL (≈ 65.2 µM)	128 µg/mL (≈ 261 µM)	–	CC(C)=CCC1=C(O)c2c(occ(-c3ccc(O)c(O)c3)c2=O)C(CC=C(C)C)(CC=C(C)C)C1=O	–	–	–	–	–	–	–
128 µg/mL (≈ 295 µM)	32 µg/mL (≈ 73.6 µM)	8 µg/mL (≈ 18.4 µM)	128 µg/mL (≈ 295 µM)	–	inactive	128 µg/mL (≈ 295 µM)	8 µg/mL (≈ 18.4 µM)	128 µg/mL (≈ 295 µM)	–	C=CC(C)(C)c1cc(-c2coc3cc4c(c(OC)c3c2=O)C=CC(C)(C)O4)c(O)cc1O	–	–	inactive	–	–	–	–

SMILES	MIC [2]	MIC [3]	MIC [6]	MIC [8]	IC50 [9]	MIC [10]	MIC [12]	MIC [15]	MIC [16]	pIC50 ([9]; Mus musculus, RAW264.7, 24 h, read-out: IC50)	viability at 10 µM [1]	Activity [4]	Activity [5]	Activity [7]	Activity [11]	Activity [13]	Activity [14]
CN[C@H](CC(C)C)C(=O)N[C@H]1C(=O)N[C@@H](CC(N)=O)C(=O)N[C@H]2C(=O)N[C@H]3C(=O)N[C@H](C(=O)N[C@H](C(=O)O)c4cc(O)cc(O)c4-c4cc3ccc4O)[C@H](O)c3ccc(c(Cl)c3)Oc3cc2cc(c3O[C@@H]2O[C@H](CO)[C@@H](O)[C@H](O)[C@H]2O[C@H]2C[C@](C)(N)[C@H](O)[C@H](C)O2)Oc2ccc(cc2Cl)[C@H]1O [VANCOMYCIN]	0.25 µg/mL (≈ 0.173 µM)	0.25 µg/mL (≈ 0.173 µM)	0.25 µg/mL (≈ 0.173 µM)	–	–	–	0.25 µg/mL (≈ 0.173 µM)	0.125 µg/mL (≈ 0.0863 µM)	–	–	–	–	–	–	–	–	–
